What was measured:
[1] = target: Phosphodiesterase 4 (Homo sapiens, UniProt P27815+Q08499+Q07343+Q08493); test: Inhibitory concentration against phosphodiesterase 4 (PDE4) in cytosol of human neutrophils; assay type: protein assay
[2] = tested on: Mus musculus; test: Percent inhibition of arachidonic acid (AA) […], induced mouse ear edema after pretreatment at a concentration of 30 umol/kg (po); assay type: functional
How it was run: (§1)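 Female NMRI mice, 25–32 g, n = 8 per group. Compound in water (pH 6.5–7) given by gavage at 30 μmol/kg, 1 h before 3 mg arachidonic acid in 10 μL acetone applied to the right ear.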

[3] = tested on: Mus musculus; test: Percent inhibition of arachidonic acid induced mouse ear edema after 1 hr pretreatment with 30 uM/kg peroral dose; assay type: functional; how it was run: as §1
[4] = Inhibition of LPS-stimulated tumor necrosis factor-alpha release by human whole blood; assay type: functional
How it was run: (§2)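 Heparinized venous human whole blood (8 U/mL) from healthy volunteers, preincubated 15 min at 37 °C with compound (0.001–10 μM final, 0.1% DMSO). Then stimulated with LPS (1 μg/mL final) for 4 h at 37 °C. Plasma TNFα measured by nonisotopic immunoassay. IC30 from concentration–inhibition curves by nonlinear regression. Means of two independent determinations in triplicate.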

[5] = Inhibition of N-formyl-methionyl-leucyl-phenylalanine (fMLP)-stimulated production of reactive oxygen species (ROS) in human PMNL by 35% of control; assay type: functional
How it was run: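 PMNL isolated from citrated human blood (dextran sedimentation, ficoll, hypotonic lysis), 1.25 × 10^7 cells/mL. Buffer: HEPES saline with Mg/Ca, glucose, BSA, 10 μM luminol, 4 μM microperoxidase. […] IC35 by nonlinear regression. Two independent determinations in triplicate.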

[6] = Inhibition of LPS-stimulated Tumor necrosis factor alpha release by human whole blood; assay type: functional; how it was run: as §2

| Log IC50 [1] | Structure (SMILES) | inhibition in vivo at 30 µmol/kg [2] [%] | further results |
| --- | --- | --- | --- |
| -6.8 | COc1ccc(C2=NN(C)C(=O)C3CCCCC23)cc1OC (centres undefined) |  |  |
| -7.9 | COc1ccc(C2=NN(C(C)(C)C)C(=O)C3CCCCC23)cc1OC (centres undefined) |  |  |
| -9.2 | COc1ccc(C2=NN(C3CCCCC3)C(=O)C3CC=CCC23)cc1OC (centres undefined) | 13 |  |
| -8.9 | COc1ccc(C2=NN(C3CCSCC3)C(=O)C3CC=CCC23)cc1OC (centres undefined) |  |  |
| -9.4 | COc1ccc(C2=NN(C3C4CC5CC(C4)CC3C5)C(=O)C3CC=CCC23)cc1OC (centres undefined) | 51 | pIC30 [4]: 7.22; pIC35 [5]: 6.3 |
| -8.9 | COc1ccc(C2=NN(C3CCOCC3)C(=O)C3CC=CCC23)cc1OC (centres undefined) | 2 |  |
| -6.5 | COc1ccc(C2=NN(CCN(C)C)C(=O)C3CCCCC23)cc1OC (centres undefined) |  |  |
| -7.2 | COc1ccc(C2=NN(CC#N)C(=O)C3CCCCC23)cc1OC (centres undefined) |  |  |
| -8.1 | COc1ccc(C2=NN(CC3CC3)C(=O)C3CC=CCC23)cc1OC (centres undefined) | 15 |  |
| -6.8 | COc1ccc(C2=NN(CCO)C(=O)C3CCCCC23)cc1OC (centres undefined) |  |  |
| -9.3 | COc1ccc(C2=NN(C3CCCCCCC3)C(=O)C3CC=CCC23)cc1OC (centres undefined) | 30 |  |
| -7.4 | CCN1N=C(c2ccc(OC)c(OC)c2)C2CCCCC2C1=O (centres undefined) |  |  |
| -8.6 | COc1ccc(C2=NN(C(C)C)C(=O)C3CCCCC23)cc1OC (centres undefined) | 14 |  |
| -7.4 | C#CCN1N=C(c2ccc(OC)c(OC)c2)C2CCCCC2C1=O (centres undefined) |  |  |
| -9.3 | COc1ccc(C2=NN(C3CCCC3)C(=O)C3CC=CCC23)cc1OC (centres undefined) | 19 |  |
| -7.6 | COc1ccc(C2=NN(c3ccccc3)C(=O)C3CCCCC23)cc1OC (centres undefined) |  |  |
| -7.8 | CCCN1N=C(c2ccc(OC)c(OC)c2)C2CCCCC2C1=O (centres undefined) |  |  |
| -5.7 | COc1ccc(C2=NN(CC(=O)O)C(=O)C3CCCCC23)cc1OC (centres undefined) |  |  |
| -9.1 | COc1ccc(C2=NN(C3Cc4ccccc4C3)C(=O)C3CC=CCC23)cc1OC (centres undefined) |  |  |
| -8.4 | COc1ccc(C2=NN(C3CCCC3)C(=O)C3CCCCC23)cc1OC (centres undefined) |  |  |
| -8.6 | COc1ccc(C2=NN(C3CCCCCC3)C(=O)C3CCCCC23)cc1OC (centres undefined) | 18 | pIC30 [6]: 7.3 |
| -7.5 | COc1ccc(C2=NN(CCCO)C(=O)C3CCCCC23)cc1OC (centres undefined) |  |  |
| -8.9 | COc1ccc(C2=NN(C(C)C)C(=O)C3CC=CCC23)cc1OC (centres undefined) | 15 |  |
| -7.6 | C=CCN1N=C(c2ccc(OC)c(OC)c2)C2CCCCC2C1=O (centres undefined) |  |  |
| -7.6 | COc1ccc(C2=NN(Cc3ccccn3)C(=O)C3CCCCC23)cc1OC (centres undefined) |  |  |
| -7.6 | COc1ccc(C2=NN(Cc3cccnc3)C(=O)C3CCCCC23)cc1OC (centres undefined) |  |  |

Further lines, the compound ahead of its results:

| Structure (SMILES) | Log IC50 [1] | inhibition in vivo at 30 µmol/kg [2] [%] | further results |
| --- | --- | --- | --- |
| COc1ccc(C2=NN(Cc3cccc(C(=O)O)c3)C(=O)C3CCCCC23)cc1OC (centres undefined) | -7.9 | 18 |  |
| COc1ccc(C2=NN(Cc3cccc(O)c3)C(=O)C3CCCCC23)cc1OC (centres undefined) | -8 |  |  |
| COc1ccc(C2=NN(C/C=C/c3ccccc3)C(=O)C3CCCCC23)cc1OC (centres undefined) | -7.8 |  |  |
| COc1ccc(C2=NN(CCCCCC(=O)[O-])C(=O)C3CCCCC23)cc1OC.[Na+] (centres undefined) | -7.5 | 18 |  |
| COc1ccc(C2=NN(CCCCCCCC(=O)O)C(=O)C3CCCCC23)cc1OC (centres undefined) | -7.6 |  | Inhibition [3]: 13% |
| COc1ccc(C2=NN(C3CCCCCC3)C(=O)C3CC=CCC23)cc1OC (centres undefined) |  | 59 | pIC30 [4]: 7.05; pIC35 [5]: 6.82 |
| COc1ccc(C2=NN(C3CCCCCC3)C(=O)C3CC=CCC23)c2c1OC1(CCCC1)C2 (centres undefined) |  | 49 |  |
| COc1ccccc1CN1N=C(c2ccc(OC)c(OC)c2)C2CCCCC2C1=O (centres undefined) | -7.7 |  |  |
| COc1ccc(C2=NN(Cc3ccccc3O)C(=O)C3CCCCC23)cc1OC (centres undefined) | -8.1 |  |  |
| COc1ccc(C2=NN(C3CCCCCC3)C(=O)C3CCCCC23)c2c1OC1(CCCC1)C2 (centres undefined) | -9.2 | 29 |  |
| COc1ccc(C2=NN(CCCCCCN(C)C)C(=O)C3CCCCC23)cc1OC (centres undefined) | -7 |  |  |
| COc1ccc(C2=NN(Cc3ccc(C(=O)O)cc3)C(=O)C3CCCCC23)cc1OC (centres undefined) | -7.3 | 27 |  |
| COc1ccc(C2=NN(CCCOc3ccccc3)C(=O)C3CCCCC23)cc1OC (centres undefined) | -7.9 |  |  |
| COc1ccc(C2=NN(Cc3ccncc3)C(=O)C3CCCCC23)cc1OC (centres undefined) | -7.8 | 29 |  |
| COc1ccc(CN2N=C(c3ccc(OC)c(OC)c3)C3CCCCC3C2=O)cc1 (centres undefined) | -8.2 | 13 |  |
| COc1ccc(C2=NN(CCCCn3ccnc3)C(=O)C3CCCCC23)cc1OC (centres undefined) | -8 | 39 |  |
| COc1ccc(C2=NN(C3CCCCCC3)C(=O)C3CC=CCC23)c2c1OC(C)(C)C2 (centres undefined) |  | 54 | pIC30 [4]: 7.05 |
| COc1ccc(C2=NN(CC(=O)c3ccccc3)C(=O)C3CCCCC23)cc1OC (centres undefined) | -8 |  |  |
| COc1ccc(C2=NN(Cc3ccc(O)cc3)C(=O)C3CCCCC23)cc1OC (centres undefined) | -8 |  |  |
| COc1ccc(C2=NN(CCCCCCN)C(=O)C3CCCCC23)cc1OC (centres undefined) | -7.1 |  |  |
| COc1cc(CN2N=C(c3ccc(OC)c(OC)c3)C3CCCCC3C2=O)cc(OC)c1 (centres undefined) | -7.6 |  |  |
| CCOC(=O)CN1N=C(c2ccc(OC)c(OC)c2)C2CCCCC2C1=O (centres undefined) | -7.2 |  |  |
| COc1ccc(C2=NN(CCn3ccnc3)C(=O)C3CCCCC23)cc1OC (centres undefined) | -6.3 |  |  |
| COc1ccc(C2=NN(CCCCN(C)C)C(=O)C3CCCCC23)cc1OC (centres undefined) | -7 |  |  |
| COc1cccc(CN2N=C(c3ccc(OC)c(OC)c3)C3CCCCC3C2=O)c1 (centres undefined) | -8.5 | 8 |  |
| COc1ccc(C2=NN(CCc3ccccc3)C(=O)C3CCCCC23)cc1OC (centres undefined) | -7.6 |  |  |
| COC(=O)c1ccc(CN2N=C(c3ccc(OC)c(OC)c3)C3CCCCC3C2=O)cc1 (centres undefined) | -7.9 |  |  |
| COc1ccc([C@@H]2CNC(=O)C2)cc1OC1CCCC1 [(-)-ROLIPRAM] |  |  | Inhibition [3]: 55% |
| COc1ccc([C@H](Cc2ccncc2)c2ccccc2)cc1OC1CCCC1 [CDP840] |  | 48 | pIC30 [4]: 4.82; pIC35 [5]: 7.2 |
| COc1ccc([C@]2(C#N)CC[C@@H](C(=O)O)CC2)cc1OC1CCCC1 [CILOMILAST] |  | 33 | pIC30 [4]: 4.89; pIC35 [5]: 7.04 |

— ChEMBL document CHEMBL1135581, “Novel selective PDE4 inhibitors. 3. In vivo antiinflammatory activity of a new series of N-substituted cis-tetra- and cis-hexahydrophthalazinones” (J Med Chem, 2002)
